Laboratory results: ChEMBL document CHEMBL3244405, “Imidazo[4,5-f]quinolines. 4. Synthesis and anthelmintic activity of a series of imidazo[4,5-f]quinolin-9-ols” (J Med Chem, 1978)
Activity calls are given as the source filed them. The calls are words filed in the database; no cut-off is given here.

Experiments:
Rodentolepis nana [1] = test: Anthelmintic activity against Hymenolepis nana infected in mouse assessed as reduction in worm burden at 300 mg/kg bid for 5 days relative to control; type: functional; set-up: scale not given: the % may be the effect or the level left
Summary of the method: (§1)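 Mice carried the tapeworm *H. nana* and were dosed at 300, 100, 50, 25, 10, 5 or 2.5 mg/kg. Activity was read as percent reduction in worm burden, and significance was tested by Mann-Whitney U test. The rest of the procedure follows an earlier publication.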

Rodentolepis nana [2] = test: Anthelmintic activity against Hymenolepis nana infected in mouse assessed as reduction in worm burden at 100 mg/kg bid for 5 days relative to control; type: functional; set-up: scale not given: the % may be the effect or the level left; summary of the method: as §1
Rodentolepis nana [3] = test: Anthelmintic activity against Hymenolepis nana infected in mouse assessed as reduction in worm burden at 50 mg/kg bid for 5 days relative to control; type: functional; set-up: scale not given: the % may be the effect or the level left; summary of the method: as §1
Rodentolepis nana [4] = test: Anthelmintic activity against Hymenolepis nana infected in mouse assessed as reduction in worm burden at 25 mg/kg bid for 5 days relative to control; type: functional; summary of the method: as §1
Rodentolepis nana [5] = test: Anthelmintic activity against Hymenolepis nana infected in mouse assessed as reduction in worm burden at 10 mg/kg bid for 5 days relative to control; type: functional; summary of the method: as §1
Taenia crassiceps = test: Anthelmintic activity against Taenia crassiceps infected in beagle dog assessed as complete parasite clearance at 100 mg/kg after 9 days; type: functional, organism-based; set-up: dose 100 mg/kg
Summary of the method: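 Dogs received a recently isolated *T. crassiceps* strain as 40 cysts per dog, taken from mice and given perorally in gelatin capsules to young beagles. On day 37, drug was given in gelatin capsules, three dogs per test. Dogs were sacrificed 9 days after treatment, and intestinal scolices were counted as worms recovered at necropsy.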

Rodentolepis nana [6] = test: Anthelmintic activity against Hymenolepis nana infected in mouse assessed as reduction in worm burden at 5 mg/kg bid for 5 days relative to control; type: functional; set-up: scale not given: the % may be the effect or the level left; summary of the method: as §1
Rodentolepis nana [7] = test: Anthelmintic activity against Hymenolepis nana infected in mouse assessed as reduction in worm burden at 2.5 mg/kg bid for 5 days relative to control; type: functional; set-up: scale not given: the % may be the effect or the level left; summary of the method: as §1
Taenia pisiformis = test: Anthelmintic activity against Taenia pisiformis infected in beagle dog assessed as complete parasite clearance at 50 to 150 mg/kg, po after 10 days; type: functional, organism-based
Summary of the method: (§2)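 Beagles infected with *T. pisiformis*, aged from puppies to 2–3 years, received single oral doses of 50–150 mg/kg body weight. Readouts were worm clearance plus observation for emesis and other untoward clinical signs.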

Canis familiaris [8] = test: Toxicity in beagle dog assessed as emesis at 50 to 150 mg/kg, po; type: organism-based, Canis lupus familiaris; set-up: dose 50-150 mg/kg, route oral; details: in vivo; summary of the method: as §2
Canis familiaris [9] = test: Toxicity in beagle dog assessed as untoward clinical signs at 50 to 150 mg/kg, po; type: organism-based, Canis lupus familiaris; set-up: dose 50-150 mg/kg, route oral; details: in vivo; summary of the method: as §2
Syphacia obvelata [10] = test: Anthelmintic activity against Syphacia obvelata infected in mouse assessed as complete parasite clearance at 50 mg/kg bid for 5 days; type: functional, organism-based; set-up: dose 50 mg/kg
Syphacia obvelata [11] = test: Anthelmintic activity against Syphacia obvelata infected in mouse assessed as reduction in worm burden at 10 mg/kg bid for 5 days relative to control; type: functional; set-up: scale not given: the % may be the effect or the level left
Moniezia = test: Anthelmintic activity against Moniezia species infected in sheep assessed as complete parasite clearance at 50 mg/kg for 3 days administered as drench solution; type: functional, organism-based; set-up: dose 50 mg/kg
Summary of the method: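 Sheep were naturally infected. Drug was mixed with water and sonified to a creamy consistency, then given as a drench. Animals were sacrificed 3 days after dosing and the intestines were examined for worms.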

Mus musculus = test: Toxicity in mouse infected with Hymenolepis nana at 300 mg/kg bid for 5 days; type: organism-based; set-up: dose 300 mg/kg; details: in vivo, 120 h

Oc1c2c(nc3ccc4nc(-c5ccccc5)[nH]c4c13)CCC2
Activity (Rodentolepis nana [1]): 100%
Activity (Rodentolepis nana [2]): 100%
Activity (Rodentolepis nana [3]): 41%
Activity (Rodentolepis nana [4]): inactive

Cc1nc2ccc3nc(-c4ccccc4)[nH]c3c2c(O)c1C
Activity (Rodentolepis nana [1]): 100%
Activity (Rodentolepis nana [2]): 100%
Activity (Rodentolepis nana [3]): 94%
Activity (Rodentolepis nana [4]): inactive

Cc1cc(O)c2c(ccc3nc(-c4ccccc4)[nH]c32)n1
Activity (Rodentolepis nana [1]): 100%
Activity (Rodentolepis nana [2]): 93%
Activity (Rodentolepis nana [3]): 94%
Activity (Rodentolepis nana [4]): 77%
Activity (Rodentolepis nana [5]): inactive

Cc1cc(O)c2c(ccc3nc(-c4ccco4)[nH]c32)n1 [FURODAZOLE]
Activity (Taenia crassiceps): Active
Activity (Rodentolepis nana [1]): 100%
Activity (Rodentolepis nana [2]): 100%
Activity (Rodentolepis nana [3]): 100%
Activity (Rodentolepis nana [4]): 100%
Activity (Rodentolepis nana [5]): 75%
Activity (Rodentolepis nana [6]): 57%
Activity (Rodentolepis nana [7]): 35%
Activity (Taenia pisiformis): Active
Activity (Canis familiaris [8]): Toxic
Activity (Canis familiaris [9]): Toxic
Activity (Syphacia obvelata [10]): Active
Activity (Syphacia obvelata [11]): 68%
Activity (Moniezia): Active

Cc1ccc(-c2nc3ccc4nc(C)cc(O)c4c3[nH]2)cc1
Activity (Rodentolepis nana [1]): 70%
Activity (Rodentolepis nana [2]): inactive

CCCCCCOc1ccc(C(=N)N(CCCC)CCCC)c2ccccc12 [BUNAMIDINE]
Activity (Rodentolepis nana [2]): 100%
Activity (Rodentolepis nana [3]): 59%
Activity (Rodentolepis nana [4]): 30%
Activity (Rodentolepis nana [5]): inactive
Activity (Mus musculus): Toxic

Cc1cc(O)c2c(ccc3nc(-c4ccccc4Cl)[nH]c32)n1
Activity (Rodentolepis nana [1]): 100%
Activity (Rodentolepis nana [2]): 100%
Activity (Rodentolepis nana [3]): 75%
Activity (Rodentolepis nana [4]): inactive

Oc1cc(-c2ccccc2)nc2ccc3nc(-c4ccccc4)[nH]c3c12
Activity (Rodentolepis nana [1]): 100%
Activity (Rodentolepis nana [2]): 100%
Activity (Rodentolepis nana [3]): 82%
Activity (Rodentolepis nana [4]): inactive
